{
  "source": "paper PMC6976987",
  "about": "(Molecular Genetics and Metabolism Reports, 2020)",
  "key": {"[1]": {"assay": "Rifampin drug interaction study: eliglustat pharmacokinetics in healthy adults", "type": "in vivo, human", "conditions": "for Tmax / AUC / Cmax: human, plasma; for Tmax: median (minimum, maximum); for AUC: AUC0-τ, 0 to 12 h; for AUC / Cmax: mean (SD)"}, "[2]": {"assay": "Safety assessments", "type": "in vivo, human", "outline": "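Open-label study in healthy adults. Safety was monitored after a single dose (Day 1), during multiple doses alone (Days 2–8), and during co-dosing (Days 9–15 with the CYP3A/P-gp inhibitor; Days 9–18 with the CYP2D6 inhibitor). Measures: treatment-emergent AEs, clinical labs, vital signs, physical exams, 12-lead ECG, 12 h continuous telemetry. An AE counted as treatment-related if possibly, probably or definitely related to study drug.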"}, "[3]": {"assay": "Safety assessments", "type": "in vivo, human", "remark": "listed apart in the source"}, "[4]": {"assay": "Eliglustat alone, pharmacokinetics across all three studies", "type": "in vivo, human", "outline": "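Test compound given orally to healthy adults as a single dose, then BID. Terminal half-life comes from single-dose plasma profiles by non-compartmental analysis. Plasma was protein-precipitated with acetonitrile containing a 13C internal standard, solid-phase extracted and measured by LC-MS/MS. Steady state was judged by graphical examination of pre-dose (trough) concentrations during repeated dosing.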"}, "[5]": {"tested_on": "glucosylceramide synthase", "conditions": "read-out: in vitro IC50; inhibitor of glucosylceramide synthase; cited from earlier work"}, "[6]": {"conditions": "oral, 84 mg, CYP2D6 PMs, eliglustat 84 mg BID, monotherapy period Days 2 to 6"}, "[7]": {"conditions": "oral, 127 mg, CYP2D6 non-PMs (N = 19), eliglustat 127 mg BID, monotherapy period Days 2 to 6"}, "[8]": {"conditions": "oral, 127 mg, IMs/EMs only (N = 14), eliglustat 127 mg BID, monotherapy period Days 2 to 6"}, "[9]": {"conditions": "po, CYP2D6 PMs, eliglustat 84 mg BID + rifampin 600 mg oral QD, concomitant period Days 2 to 6"}, "[10]": {"conditions": "po, CYP2D6 non-PMs (N = 18), eliglustat 127 mg BID + rifampin 600 mg oral QD, concomitant period Days 2 to 6"}, "[11]": {"conditions": "po, IMs/EMs only (N = 13), eliglustat 127 mg BID + rifampin 600 mg oral QD, concomitant period Days 2 to 6"}, "[12]": {"conditions": "concomitant dosing of eliglustat with ketoconazole, Days 9 to 15, N = 33"}, "[13]": {"conditions": "ketoconazole study (N = 36), whole study"}, "[14]": {"conditions": "multiple-dose eliglustat period, Days 2 to 8, N = 34"}, "[15]": {"conditions": "rifampin study (N = 25), whole study"}, "[16]": {"conditions": "rifampin study (N = 25), road traffic accident, unrelated to eliglustat or rifampin"}},
  "note": "Marks after values point to notes of the source that are not given here.",
  "data": [
    {"smiles": "CCCCCCCC(=O)N[C@H](CN1CCCC1)[C@H](O)c1ccc2c(c1)OCCO2", "note": "[eliglustat]", "values": [
      {"measurement": "Tmax", "setting": "[1]; iv, CYP2D6 non-PMs (N = 19), eliglustat 127 mg single dose + rifampin 600 mg IV single dose, concomitant period Day 1", "result": 3, "unit": "h"},
      {"measurement": "AUC", "setting": "[1]; [6]", "result": 922, "unit": "ng·h/mL"},
      {"measurement": "Cmax", "setting": "[1]; [6]", "result": 113, "unit": "ng/mL"},
      {"measurement": "Tmax", "setting": "[1]; [6]", "result": 3, "unit": "h"},
      {"measurement": "AUC", "setting": "[1]; [7]", "result": 295, "unit": "ng·h/mL"},
      {"measurement": "AUC", "setting": "[1]; [8]", "result": 378, "unit": "ng·h/mL"},
      {"measurement": "Cmax", "setting": "[1]; [7]", "result": 42.8, "unit": "ng/mL"},
      {"measurement": "Cmax", "setting": "[1]; [8]", "result": 54.7, "unit": "ng/mL"},
      {"measurement": "Tmax", "setting": "[1]; [7]", "result": 2, "unit": "h"},
      {"measurement": "AUC", "setting": "[1]; [9]", "result": 38, "unit": "ng·h/mL"},
      {"measurement": "AUC", "setting": "[1]; [10]", "result": 29.3, "unit": "ng·h/mL"},
      {"measurement": "AUC", "setting": "[1]; [11]", "result": 31, "unit": "ng·h/mL"},
      {"measurement": "Cmax", "setting": "[1]; [9]", "result": 5.7, "unit": "ng/mL"},
      {"measurement": "Cmax", "setting": "[1]; [10]", "result": 4.67, "unit": "ng/mL"},
      {"measurement": "Cmax", "setting": "[1]; [11]", "result": 4.89, "unit": "ng/mL"},
      {"measurement": "Tmax", "setting": "[1]; [9]", "result": 2.5, "unit": "h"},
      {"measurement": "Tmax", "setting": "[1]; [10]", "result": 1.5, "unit": "h"},
      {"measurement": "changes in eliglustat exposure", "setting": "[1]; in the presence of a single IV infusion of rifampin, called negligible", "result": "< 19", "unit": "%"},
      {"measurement": "effect of a single intravenous dose of rifampin on eliglustat", "setting": "[1]; single IV rifampin dose, overall statement", "result": "no effect"},
      {"measurement": "tolerability", "setting": "[2]; administered alone and with ketoconazole", "result": "well tolerated"},
      {"measurement": "subjects with dysmenorrhea of moderate intensity", "setting": "[2]; concomitant dosing of eliglustat with ketoconazole", "result": 3.0, "unit": "%"},
      {"measurement": "number of AEs", "setting": "[2]; [12]", "result": 33, "unit": "AEs"},
      {"measurement": "subjects with AEs", "setting": "[2]; [12]", "result": 48.5, "unit": "%"},
      {"measurement": "subjects reporting AEs related to eliglustat", "setting": "[2]; concomitant dosing with ketoconazole, N = 33", "result": 36.4, "unit": "%"},
      {"measurement": "subjects reporting AEs possibly related to both eliglustat and ketoconazole", "setting": "[2]; concomitant dosing, N = 33", "result": 33.3, "unit": "%"},
      {"measurement": "subjects reporting treatment-related AEs", "setting": "[2]; following a single dose of eliglustat, Day 1, N = 36", "result": 5.6, "unit": "%"},
      {"measurement": "QTcF interval prolongation", "setting": "[2]; ketoconazole study", "result": "no clinically significant prolongations of QTcF interval"},
      {"measurement": "Any adverse event (AE), number of events", "setting": "[2]; [13]", "result": 58, "unit": "N"},
      {"measurement": "Any adverse event (AE), number of subjects", "setting": "[2]; [13]", "result": "20 (55.6%) N (%)"},
      {"measurement": "Any treatment-related AE, number of events", "setting": "[2]; [13]", "result": 45, "unit": "N"},
      {"measurement": "Any treatment-related AE, number of subjects", "setting": "[2]; [13]", "result": "15 (41.7%) N (%)"},
      {"measurement": "Discontinuations due to AE, number of events", "setting": "[2]; [13]", "result": 0, "unit": "N"},
      {"measurement": "Discontinuations due to AE, number of subjects", "setting": "[2]; [13]", "result": "0 (0.0%) N (%)"},
      {"measurement": "Serious AEs, number of events", "setting": "[2]; [13]", "result": 0, "unit": "N"},
      {"measurement": "Serious AEs, number of subjects", "setting": "[2]; [13]", "result": "0 (0.0%) N (%)"},
      {"measurement": "Severe AEs, number of events", "setting": "[2]; [13]", "result": 0, "unit": "N"},
      {"measurement": "Severe AEs, number of subjects", "setting": "[2]; [13]", "result": "0 (0.0%) N (%)"},
      {"measurement": "subjects with dysmenorrhea of moderate intensity", "setting": "[2]; multiple-dose eliglustat", "result": 2.9, "unit": "%"},
      {"measurement": "number of AEs", "setting": "[2]; [14]", "result": 21, "unit": "AEs"},
      {"measurement": "subjects with AEs", "setting": "[2]; [14]", "result": 32.4, "unit": "%"},
      {"measurement": "subjects reporting treatment-related AEs", "setting": "[2]; multiple-dose eliglustat, N = 34", "result": 23.5, "unit": "%"},
      {"measurement": "subjects with headache of moderate intensity", "setting": "[2]; multiple-dose eliglustat, possibly related to eliglustat, unlikely related to ketoconazole", "result": 2.9, "unit": "%"},
      {"measurement": "tolerability", "setting": "[3]; administered alone and with rifampin", "result": "well tolerated"},
      {"measurement": "subjects with moderate dizziness", "setting": "[3]; after completing multiple doses of eliglustat alone", "result": 4.0, "unit": "%"},
      {"measurement": "subjects reporting an AE related to eliglustat", "setting": "[3]; concomitant dosing with IV rifampin, Day 12, N = 25", "result": 4.0, "unit": "%"},
      {"measurement": "subjects reporting AEs related to eliglustat", "setting": "[3]; concomitant dosing with oral rifampin, Days 13 to 17, N = 24", "result": 8.3, "unit": "%"},
      {"measurement": "subjects with moderate nausea, vomiting, and retching", "setting": "[3]; during the multiple doses of eliglustat alone", "result": 4.0, "unit": "%"},
      {"measurement": "subjects reporting treatment-related AEs", "setting": "[3]; following treatment with eliglustat alone, N = 25", "result": 20.0, "unit": "%"},
      {"measurement": "Any adverse event (AE), number of events", "setting": "[3]; [15]", "result": 65, "unit": "N"},
      {"measurement": "Any adverse event (AE), number of subjects", "setting": "[3]; [15]", "result": "17 (68.0%) N (%)"},
      {"measurement": "Any treatment-related AE, number of events", "setting": "[3]; [15]", "result": 39, "unit": "N"},
      {"measurement": "Any treatment-related AE, number of subjects", "setting": "[3]; [15]", "result": "11 (44.0%) N (%)"},
      {"measurement": "Discontinuations due to AE, number of events", "setting": "[3]; [16]", "result": "1 ^a N"},
      {"measurement": "Discontinuations due to AE, number of subjects", "setting": "[3]; [16]", "result": "1 (4%) N (%)"},
      {"measurement": "Serious AEs, number of events", "setting": "[3]; [16]", "result": "1 ^a N"},
      {"measurement": "Serious AEs, number of subjects", "setting": "[3]; [16]", "result": "1 (4%) N (%)"},
      {"measurement": "Severe AEs, number of events", "setting": "[3]; [16]", "result": "1 ^a N"},
      {"measurement": "Severe AEs, number of subjects", "setting": "[3]; [16]", "result": "1 (4%) N (%)"},
      {"measurement": "subjects reporting moderate AEs that were treatment-related", "setting": "[3]; rifampin study overall", "result": 12.0, "unit": "%"},
      {"measurement": "half-life", "setting": "[4]; human, plasma, oral", "result": "252 to 307", "unit": "min"},
      {"measurement": "time to steady-state", "setting": "[4]; repeated doses of eliglustat, graphical examination of Ctrough values", "result": "approximately 4 days"},
      {"measurement": "IC50", "setting": "[5]", "result": 24, "unit": "nM"}
    ]}
  ]
}
